Values after ≈ are worked out from the molar mass of the structure shown.
Experiments:
[1] = Inhibition of Escherichia coli DNA topoisomerase 4 using kDNA as substrate after 1 hr by agarose gel electrophoresis
How it was run: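 E. coli topoisomerase IV decatenation kit: kDNA (0.5 µg) with 1 U enzyme in supplied buffer plus varying compound levels, 37 °C for 1 h. Stopped as for the gyrase assay, then 1% agarose in TAE, 1.5 h at 80 V, ethidium bromide. IC50 = concentration blocking 50% conversion to decatenated minicircles, by gel densitometry.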

[2] = molecular target: DNA gyrase (Escherichia coli, UniProt P0AES4+P0AES6); test: Inhibition of Escherichia coli DNA gyrase after 1 hr by agarose gel electrophoresis; format: protein-complex assay
[3] = tested on: Pseudomonas aeruginosa; test: Antimicrobial activity against Pseudomonas aeruginosa ATCC 9027 after 18 hrs by broth microdilution method; format: functional; conditions: ATCC 9027, 18 h
[4] = tested on: Staphylococcus epidermidis; test: Antimicrobial activity against Staphylococcus epidermidis ATCC 12228 after 18 hrs by broth microdilution method; format: functional; conditions: ATCC 12228, 18 h
[5] = tested on: Staphylococcus aureus; test: Antimicrobial activity against methicillin-susceptible Staphylococcus aureus ATCC 25923 after 18 hrs by broth microdilution method; format: functional; conditions: ATCC 25923, 18 h
[6] = tested on: Micrococcus luteus; test: Antimicrobial activity against Micrococcus luteus ATCC 10240 after 18 hrs by broth microdilution method; format: functional; conditions: ATCC 10240, 18 h
[7] = tested on: Staphylococcus aureus; test: Antimicrobial activity against methicillin-susceptible Staphylococcus aureus ATCC 6538 after 18 hrs by broth microdilution method; format: functional; conditions: ATCC 6538, 18 h
[8] = tested on: Staphylococcus aureus; test: Ratio of MBC for methicillin-susceptible Staphylococcus aureus ATCC 6538 to MIC for methicillin-susceptible Staphylococcus aureus ATCC 6538; format: functional
How it was run: (§1)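 MBC taken as lowest concentration giving >99.9% CFU reduction of the initial inoculum; value is MBC divided by MIC for the same strain.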

[9] = tested on: Staphylococcus aureus; test: Antimicrobial activity against Staphylococcus aureus Microbank 14001 after 18 hrs by broth microdilution method; format: functional; conditions: Microbank 14001, 18 h
[10] = tested on: Proteus mirabilis; test: Antimicrobial activity against Proteus mirabilis ATCC 12453 after 18 hrs by broth microdilution method; format: functional; conditions: ATCC 12453, 18 h
[11] = tested on: Bacillus cereus; test: Antimicrobial activity against Bacillus cereus ATCC 10876 after 18 hrs by broth microdilution method; format: functional; conditions: ATCC 10876, 18 h
[12] = tested on: Staphylococcus aureus; test: Ratio of MBC for Staphylococcus aureus Microbank 14001 to MIC for Staphylococcus aureus Microbank 14001; format: functional; how it was run: as §1
[13] = tested on: Klebsiella pneumoniae; test: Antimicrobial activity against Klebsiella pneumoniae ATCC 13883 after 18 hrs by broth microdilution method; format: functional; conditions: ATCC 13883, 18 h
[14] = tested on: Bacillus subtilis; test: Antimicrobial activity against Bacillus subtilis […] after 18 hrs by broth microdilution method; format: functional
[15] = tested on: Escherichia coli; test: Antimicrobial activity against Escherichia coli ATCC 25922 after 18 hrs by broth microdilution method; format: functional; conditions: ATCC 25922, 18 h
[16] = tested on: HEK293; test: Cytotoxicity against HEK293 cells after 72 hrs by MTT assay; format: cell-based; conditions: Homo sapiens, HEK293, 48 h; in the assay text read “48 hrs” for “72 hrs”
How it was run: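 HEK-293 (ATCC CRL-1573) in MEM with 10% FBS plus penicillin/streptomycin, seeded 3 x 10^5 cells/well, 24 h at 37 °C, 5% CO2. Treated with compounds diluted from 50 mg/mL DMSO stock into medium with 2% FBS for 48 h. Viability by MTT formazan readout; EC50 relative to control cells, mean ± SD of three independent experiments.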

[17] = tested on: Staphylococcus aureus; test: Ratio of MBC for methicillin-susceptible Staphylococcus aureus ATCC 25923 to MIC for methicillin-susceptible Staphylococcus aureus ATCC 25923; format: functional; how it was run: as §1
[18] = tested on: Staphylococcus aureus; test: Ratio of vancomycin MIC to compound MIC for Staphylococcus aureus Microbank 14001; format: functional
[19] = tested on: Staphylococcus aureus; test: Ratio of ciprofloxacin MIC to compound MIC for methicillin-susceptible Staphylococcus aureus ATCC 6538; format: functional
[20] = tested on: Pseudomonas aeruginosa; test: Ratio of ciprofloxacin MIC to compound MIC for Pseudomonas aeruginosa ATCC 9027; format: functional
[21] = tested on: Staphylococcus aureus; test: Ratio of ciprofloxacin MIC to compound MIC for methicillin-susceptible Staphylococcus aureus ATCC 25923; format: functional

Structure (SMILES) | IC50 [1] [µM] | MIC [3] [µM] | MIC [4] [µM] | MIC [5] [µM] | MIC [6] [µM] | MIC [7] [µM] | MIC [9] [µM] | MIC [10] [µM] | MIC [11] [µM] | MIC [13] [µM] | MIC [14] [µM] | MIC [15] [µM] | Ratio [8] | Ratio [12] | EC50 [16] [µM] | Ratio [17] | further results
O=C(O)c1cn(C2CC2)c2cc(N3CCN(Cn4nc(-c5cccc(O)c5)n(-c5cccc(I)c5)c4=S)CC3)c(F)cc2c1=O | 78.1 | – | – | – | – | – | – | – | – | – | – | – | – | – | – | – | IC50 [2]: 9.78 µM
O=C(O)c1cn(C2CC2)c2cc(N3CCN(Cn4nc(-c5cccc(O)c5)n(-c5cc(Cl)cc(Cl)c5)c4=S)CC3)c(F)cc2c1=O | 78.7 | – | – | – | – | – | – | – | – | – | – | – | – | – | – | – | IC50 [2]: 6.05 µM
CCCc1nn(CN2CCN(c3cc4c(cc3F)c(=O)c(C(=O)O)cn4C3CC3)CC2)c(=S)n1-c1cccc(I)c1 | 155 | – | – | – | – | – | – | – | – | – | – | – | – | – | – | – | IC50 [2]: 6.28 µM
O=C(O)c1cn(C2CC2)c2cc(N3CCN(Cn4nc(-c5ccccc5O)n(Cc5ccccc5)c4=S)CC3)c(F)cc2c1=O | – | 0.096 (≈ 0.0602 µg/mL) | 0.38 (≈ 0.238 µg/mL) | 0.38 (≈ 0.238 µg/mL) | 1.56 (≈ 0.978 µg/mL) | 0.19 (≈ 0.119 µg/mL) | 0.38 (≈ 0.238 µg/mL) | 0.024 (≈ 0.015 µg/mL) | 0.19 (≈ 0.119 µg/mL) | 0.096 (≈ 0.0602 µg/mL) | 0.048 (≈ 0.0301 µg/mL) | 0.006 (≈ 0.00376 µg/mL) | <=4 | <=4 | 69.1 | <=4 | –
O=C(O)c1cn(C2CC2)c2cc(N3CCN(Cn4nc(-c5ccccc5O)n(Cc5ccc(F)cc5)c4=S)CC3)c(F)cc2c1=O | – | 0.046 (≈ 0.0297 µg/mL) | 0.046 (≈ 0.0297 µg/mL) | 0.76 (≈ 0.49 µg/mL) | 0.76 (≈ 0.49 µg/mL) | 0.19 (≈ 0.122 µg/mL) | 0.046 (≈ 0.0297 µg/mL) | 0.023 (≈ 0.0148 µg/mL) | 0.093 (≈ 0.06 µg/mL) | 0.093 (≈ 0.06 µg/mL) | 0.011 (≈ 0.00709 µg/mL) | 0.011 (≈ 0.00709 µg/mL) | <=4 | <=4 | – | <=4 | Ratio [18]: 15
COc1ccc(Cn2c(-c3ccccc3O)nn(CN3CCN(c4cc5c(cc4F)c(=O)c(C(=O)O)cn5C4CC4)CC3)c2=S)cc1 | – | 0.023 (≈ 0.0151 µg/mL) | 0.046 (≈ 0.0302 µg/mL) | 0.36 (≈ 0.236 µg/mL) | 1.49 (≈ 0.979 µg/mL) | 0.091 (≈ 0.0598 µg/mL) | 0.091 (≈ 0.0598 µg/mL) | 0.023 (≈ 0.0151 µg/mL) | 0.091 (≈ 0.0598 µg/mL) | 0.023 (≈ 0.0151 µg/mL) | 0.011 (≈ 0.00722 µg/mL) | 0.011 (≈ 0.00722 µg/mL) | <=4 | <=4 | 78.7 | <=4 | Ratio [19]: 8; Ratio [20]: 31
COc1ccc(-n2c(-c3cccc(O)c3)nn(CN3CCN(c4cc5c(cc4F)c(=O)c(C(=O)O)cn5C4CC4)CC3)c2=S)cc1 | – | 0.19 (≈ 0.122 µg/mL) | 0.19 (≈ 0.122 µg/mL) | 0.74 (≈ 0.476 µg/mL) | 1.52 (≈ 0.977 µg/mL) | 0.37 (≈ 0.238 µg/mL) | 0.093 (≈ 0.0598 µg/mL) | 0.047 (≈ 0.0302 µg/mL) | 0.19 (≈ 0.122 µg/mL) | 0.093 (≈ 0.0598 µg/mL) | 0.37 (≈ 0.238 µg/mL) | 0.006 (≈ 0.00386 µg/mL) | <=4 | <=4 | 114 | <=4 | –
COc1ccc(-n2c(-c3ccc(O)cc3)nn(CN3CCN(c4cc5c(cc4F)c(=O)c(C(=O)O)cn5C4CC4)CC3)c2=S)cc1 | – | 0.023 (≈ 0.0148 µg/mL) | 0.37 (≈ 0.238 µg/mL) | 0.76 (≈ 0.488 µg/mL) | 1.52 (≈ 0.977 µg/mL) | 0.19 (≈ 0.122 µg/mL) | 0.093 (≈ 0.0598 µg/mL) | 0.023 (≈ 0.0148 µg/mL) | 0.19 (≈ 0.122 µg/mL) | 0.093 (≈ 0.0598 µg/mL) | 0.023 (≈ 0.0148 µg/mL) | 0.012 (≈ 0.00771 µg/mL) | <=4 | <=4 | 105 | <=4 | Ratio [20]: 31

More lines, main results first:

IC50 [1] [µM] | MIC [3] [µM] | MIC [4] [µM] | MIC [5] [µM] | MIC [6] [µM] | MIC [7] [µM] | MIC [9] [µM] | MIC [10] [µM] | MIC [11] [µM] | MIC [13] [µM] | MIC [14] [µM] | MIC [15] [µM] | Structure (SMILES) | Ratio [8] | Ratio [12] | EC50 [16] [µM] | Ratio [17] | further results
– | 0.19 (≈ 0.116 µg/mL) | 0.19 (≈ 0.116 µg/mL) | 0.8 (≈ 0.49 µg/mL) | 1.6 (≈ 0.98 µg/mL) | 0.39 (≈ 0.239 µg/mL) | 0.39 (≈ 0.239 µg/mL) | 0.024 (≈ 0.0147 µg/mL) | 0.19 (≈ 0.116 µg/mL) | 0.049 (≈ 0.03 µg/mL) | 0.098 (≈ 0.06 µg/mL) | 0.012 (≈ 0.00735 µg/mL) | O=C(O)c1cn(C2CC2)c2cc(N3CCN(Cn4nc(-c5cccc(O)c5)n(-c5ccccc5)c4=S)CC3)c(F)cc2c1=O | <=4 | <=4 | 140 | <=4 | –
– | 0.093 (≈ 0.06 µg/mL) | 0.19 (≈ 0.122 µg/mL) | 0.37 (≈ 0.239 µg/mL) | 0.76 (≈ 0.49 µg/mL) | 0.093 (≈ 0.06 µg/mL) | 0.37 (≈ 0.239 µg/mL) | 0.006 (≈ 0.00387 µg/mL) | 0.093 (≈ 0.06 µg/mL) | 0.046 (≈ 0.0297 µg/mL) | 0.023 (≈ 0.0148 µg/mL) | 0.006 (≈ 0.00387 µg/mL) | O=C(O)c1cn(C2CC2)c2cc(N3CCN(Cn4nc(-c5cccc(O)c5)n(Cc5ccc(F)cc5)c4=S)CC3)c(F)cc2c1=O | <=4 | <=4 | 69.5 | <=4 | Ratio [19]: 8
– | 0.18 (≈ 0.118 µg/mL) | 0.091 (≈ 0.0598 µg/mL) | 0.18 (≈ 0.118 µg/mL) | 1.49 (≈ 0.979 µg/mL) | 0.091 (≈ 0.0598 µg/mL) | 0.046 (≈ 0.0302 µg/mL) | 0.023 (≈ 0.0151 µg/mL) | 0.18 (≈ 0.118 µg/mL) | 0.091 (≈ 0.0598 µg/mL) | 0.091 (≈ 0.0598 µg/mL) | 0.011 (≈ 0.00722 µg/mL) | COc1ccc(Cn2c(-c3cccc(O)c3)nn(CN3CCN(c4cc5c(cc4F)c(=O)c(C(=O)O)cn5C4CC4)CC3)c2=S)cc1 | <=4 | <=4 | 62.9 | <=4 | Ratio [21]: 16; Ratio [19]: 8; Ratio [18]: 15
– | 0.38 (≈ 0.24 µg/mL) | 0.095 (≈ 0.0599 µg/mL) | 0.19 (≈ 0.12 µg/mL) | 1.55 (≈ 0.978 µg/mL) | 0.19 (≈ 0.12 µg/mL) | 0.19 (≈ 0.12 µg/mL) | 0.048 (≈ 0.0303 µg/mL) | 0.095 (≈ 0.0599 µg/mL) | 0.19 (≈ 0.12 µg/mL) | 0.048 (≈ 0.0303 µg/mL) | 0.024 (≈ 0.0151 µg/mL) | O=C(O)c1cn(C2CC2)c2cc(N3CCN(Cn4nc(-c5ccc(O)cc5)n(-c5ccc(F)cc5)c4=S)CC3)c(F)cc2c1=O | <=4 | <=4 | 106 | <=4 | Ratio [21]: 16
80 | 0.72 (≈ 0.239 µg/mL) | 1.48 (≈ 0.49 µg/mL) | 2.96 (≈ 0.981 µg/mL) | 5.88 (≈ 1.95 µg/mL) | 0.72 (≈ 0.239 µg/mL) | – | 0.045 (≈ 0.0149 µg/mL) | 0.36 (≈ 0.119 µg/mL) | 0.36 (≈ 0.119 µg/mL) | 0.09 (≈ 0.0298 µg/mL) | 0.024 (≈ 0.00795 µg/mL) | O=C(O)c1cn(C2CC2)c2cc(N3CCNCC3)c(F)cc2c1=O [CIPROFLOXACIN] | – | – | – | – | –

From ChEMBL document CHEMBL3421560, “Search for factors affecting antibacterial activity and toxicity of 1,2,4-triazole-ciprofloxacin hybrids” (Eur J Med Chem, 2015)
